Activity calls are given as the source filed them. The rule behind the calls is not given here.
Key:
[1] = Efflux ratio of apparent permeability from basolateral to apical over apical to basolateral side in human Caco2 cells at 10 uM after 15 to 60 mins; type: ADME, cell-based; conditions: Caco-2
[2] = target: T1, Lipoprotein lipase (Bos taurus) (UniProt P11151); assay: Induction of bovine LPL stabilization using intralipid as substrate at 25 uM preincubated for 10 mins with human recombinant ANGPTL4 followed by substrate addition measured after 45 mins relative to control
T1 sequence (whole entry): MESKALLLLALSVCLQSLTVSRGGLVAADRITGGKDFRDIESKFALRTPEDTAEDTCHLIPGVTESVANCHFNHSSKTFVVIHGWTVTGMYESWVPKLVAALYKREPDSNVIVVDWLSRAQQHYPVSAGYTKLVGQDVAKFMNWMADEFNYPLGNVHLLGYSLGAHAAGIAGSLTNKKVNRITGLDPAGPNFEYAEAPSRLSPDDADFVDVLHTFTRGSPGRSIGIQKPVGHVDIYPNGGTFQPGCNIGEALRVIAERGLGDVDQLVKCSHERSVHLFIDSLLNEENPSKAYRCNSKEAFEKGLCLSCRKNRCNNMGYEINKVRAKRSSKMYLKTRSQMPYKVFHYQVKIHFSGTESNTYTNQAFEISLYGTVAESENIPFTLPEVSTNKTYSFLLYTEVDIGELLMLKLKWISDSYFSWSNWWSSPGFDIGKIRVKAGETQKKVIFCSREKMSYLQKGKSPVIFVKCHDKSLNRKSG
In short: (§1)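 Compound in DMSO in buffer (50 mM potassium phosphate pH 7.4, 0.15 M NaCl, 0.01% Triton X-100), with human ANGPTL4 N-terminal fragment (aa 26-184, 75 nM final) and bovine LPL (15 nM final). Preincubated 10 min at 25 °C with shaking. Stopped after 45 min with 2.5% Triton X-100, and NEFA measured enzymatically. Activity normalised between DMSO+LPL+ANGPTL4 (0%) and DMSO+LPL (100%).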

[3] = Intrinsic clearance in human hepatocytes assessed per 10^6 cells at 1 uM after 10 to 60 mins by LC-MS/MS analysis in presence of NADPH; type: ADME, cell-based, Hepatocyte; conditions: read-out: CLH
In short: (§2)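 Freshly isolated human hepatocytes (0.5 x 10⁶ cells/ml) in Williams medium E with compound at 1 μM. Reaction started by adding cells. Sampled at 0, 10, 30 and 60 min in duplicate, quenched with acetonitrile containing warfarin, then LC-MS/MS.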

[4] = Intrinsic clearance in human liver microsomes at 1 uM after 5 to 40 mins by LC-MS/MS analysis in presence of NADPH; type: ADME; conditions: read-out: CLH
In short: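 Pooled liver microsomes (0.5 mg/ml) with compound at 1 μM in 0.1 M phosphate buffer pH 7.4. Reaction started with NADPH 1 mM. Sampled at 0, 5, 15 and 40 min in duplicate, quenched with acetonitrile containing warfarin, then LC-MS/MS.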

Lipoprotein lipase = target: T2, Lipoprotein lipase (Bos taurus, UniProt P11151); assay: Induction of bovine LPL stabilization using intralipid as substrate preincubated for 10 mins with human recombinant ANGPTL4 followed by substrate addition measured after 45 mins relative to control; in short: as §1
T2 sequence (P11151 whole entry): T1 sequence (whole entry)

[5] = Apparent permeability across basolateral to apical side in human Caco2 cells at 10 uM after 15 to 60 mins; type: ADME, cell-based; conditions: Caco-2
[6] = target: T1, Lipoprotein lipase (Bos taurus); assay: Induction of bovine LPL stabilization using intralipid as substrate at 3.12 uM preincubated for 10 mins with human recombinant ANGPTL4 followed by substrate addition measured after 45 mins relative to control; in short: as §1
[7] = target: T3, Peroxisome proliferator-activated receptor alpha (Homo sapiens, UniProt Q07869); assay: Agonist activity at PPARalpha (unknown origin)
T3 sequence (Q07869 whole entry): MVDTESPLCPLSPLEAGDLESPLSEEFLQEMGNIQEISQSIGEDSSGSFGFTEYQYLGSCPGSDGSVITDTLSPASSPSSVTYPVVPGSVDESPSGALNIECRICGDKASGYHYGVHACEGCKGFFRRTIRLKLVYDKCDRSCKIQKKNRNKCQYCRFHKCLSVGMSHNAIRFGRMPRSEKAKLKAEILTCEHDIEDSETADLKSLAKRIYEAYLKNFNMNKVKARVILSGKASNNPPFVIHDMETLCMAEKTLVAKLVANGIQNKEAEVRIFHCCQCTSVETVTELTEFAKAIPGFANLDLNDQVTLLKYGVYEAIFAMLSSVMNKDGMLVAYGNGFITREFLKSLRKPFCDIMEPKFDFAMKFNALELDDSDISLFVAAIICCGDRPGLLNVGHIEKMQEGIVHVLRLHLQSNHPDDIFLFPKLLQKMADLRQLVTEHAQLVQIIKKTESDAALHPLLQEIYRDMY
In short: (§3)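 Single agonist-mode profiling at ten concentrations against FXR, PPARα, PPARγ and RXRα, run as an outside screening service.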

[8] = Stability of the compound in human plasma after 4 hrs at 37 degC by mass spectrometric analysis; type: ADME, cell-free; conditions: read-out: Stability
In short: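 Plasma test solution (pooled human plasma, typically 10 μM compound) held at 37 °C for 4 h, matching the dialysis time. A reference sample was frozen immediately. Proteins precipitated with methanol containing warfarin, then LC-MS/MS. Stability expressed on a relative basis.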

[9] = target: T4, Retinoic acid receptor RXR-alpha (Homo sapiens, UniProt P19793); assay: Agonist activity at RXRalpha (unknown origin); in short: as §3
T4 sequence (P19793 whole entry): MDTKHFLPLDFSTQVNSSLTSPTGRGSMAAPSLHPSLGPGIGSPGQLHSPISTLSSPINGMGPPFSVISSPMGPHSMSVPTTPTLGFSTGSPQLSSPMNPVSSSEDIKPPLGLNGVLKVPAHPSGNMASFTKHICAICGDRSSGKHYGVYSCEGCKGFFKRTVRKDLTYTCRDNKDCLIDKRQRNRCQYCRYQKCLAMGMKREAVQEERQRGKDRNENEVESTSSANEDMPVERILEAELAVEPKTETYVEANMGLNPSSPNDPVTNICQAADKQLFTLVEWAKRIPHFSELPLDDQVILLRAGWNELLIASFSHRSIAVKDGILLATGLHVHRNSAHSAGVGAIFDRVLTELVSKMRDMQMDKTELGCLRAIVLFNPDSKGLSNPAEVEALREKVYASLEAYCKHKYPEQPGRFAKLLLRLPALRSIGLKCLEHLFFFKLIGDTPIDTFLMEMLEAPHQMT

[10] = Kinetic aqueous solubility of the compound in PBS at pH 7.4 after 2 hrs by LC-MS/MS analysis; type: physicochemical; conditions: read-out: Kinetic_solubility
In short: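 Kinetic solubility from a 10 mM DMSO stock diluted 1:100 (1% DMSO, maximum detectable 0.1 mM) into PBS pH 7.4 or HCl-adjusted PBS at about pH 1.2. Incubated at 37 °C for 2 h in sealed glass vials, centrifuged at 10000 x g, 37 °C, 20 min, then LC-MS/MS.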

[11] = Half life in human hepatocytes at 1 uM; type: ADME, cell-based, Hepatocyte; in short: as §2

efflux ratio at 10 µM [1]: 1.4 | Activity [2]: 97% | hepatocyte CLint at 1 µM [3]: 12 µL/min/1e6 cells | microsomal CLint at 1 µM [4]: < 17 µL/min/mg | EC50 (Lipoprotein lipase): 6 µM | Papp B→A at 10 µM [5]: 31 ×10⁻⁶ cm/s | Activity [6]: inactive | EC50 [7]: > 100 µM | remaining at 4 h [8]: 96% | EC50 [9]: > 100 µM | solubility kinetic at 2 h [10]: < 2 µM | half-life at 1 µM [11]: > 2 h
Structure (SMILES): Cc1ccc(NC(=O)c2cc(-n3cc4ccc(C(=O)O)cc4n3)ccc2N2CCCCC2)cc1

Source: ChEMBL document CHEMBL3745639, “Structure-activity relationships for lipoprotein lipase agonists that lower plasma triglycerides in vivo” (Eur J Med Chem, 2015)
